Assay [1] relates to NCI-H460. The experiment in a line: Growth inhibition of human H460 cells after 48 hrs by MTT assay. It is filed as functional. Conditions: NCI-H460, 48 h. An outline of the steps:
(§1)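 Cells seeded 3000/well (OVCA, SW620, H460) or 5000/well (AGS), grown 24 h, then exposed to serial dilutions (DMSO stock) for 48 h at 37 °C, 5% CO2. MTT (2 mg/ml in PBS) added for 2 h; formazan dissolved in DMSO and read at 570 nm. Inhibition = (1 − At/Ac)×100 vs vehicle; GI50 interpolated from dose–response curves; four to six separate experiments, mean ± SEM.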
For orientation: Formazan colour is commonly taken as a measure of viable cells.

For assay [2], the system named is SW-620. The experiment in a line: Growth inhibition of human SW620 cells at 40 uM after 48 hrs by MTT assay. In kind it is functional, cell-based. An outline of the steps:
(§2)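 MTT growth inhibition at the top tested concentration of 40 uM, 48 h exposure, cells seeded as for GI50 (3000/well OVCA, SW620, H460; 5000/well AGS).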

The subject of assay [3] is AGS. The experiment in a line: Growth inhibition of human AGS cells at 40 uM after 48 hrs by MTT assay. In kind it is functional, cell-based. The method in brief: as §2
Assay [4] deals with OVCAR. The assay can be described thus: Growth inhibition of human OVCAR cells after 48 hrs by MTT assay. In kind it is functional. The method in brief:
as §1

For assay [5], the system named is AGS. The assay can be described thus: Growth inhibition of human AGS cells after 48 hrs by MTT assay. In kind it is functional. The method in brief: as §1
Assay [6] relates to SW-620. The experiment in a line: Growth inhibition of human SW620 cells after 48 hrs by MTT assay. In kind it is functional. The note with it: SW-620, 48 h. An outline of the steps: as §1
In assay [7] the test system is NCI-H460. The experiment in a line: Growth inhibition of human H460 cells at 40 uM after 48 hrs by MTT assay. In kind it is functional, cell-based. An outline of the steps:
as §2

Assay [8] has as its system OVCAR. The experiment in a line: Growth inhibition of human OVCAR cells at 40 uM after 48 hrs by MTT assay. It is filed as functional, cell-based. An outline of the steps:
as §2

In general, GI50 refers to the concentration giving 50% growth inhibition. Read a low GI50 as more potent growth inhibition.

The source made the active and inactive calls. The calls are words filed in the database; no cut-off is given here.

Take `COc1ccccc1-c1cc(-c2ccccc2-c2ccccc2)n[nH]1`: the values for the GI50 with NCI-H460 [1] and with OVCAR [4] were 9.1 µM and 14.2 µM, respectively. In addition, the “growth inhibition (GI)” value with SW-620 [2] and in the assay with AGS [3] was “inactive” throughout.

Turning to `Oc1ccccc1-c1cc(-c2ccccc2-c2ccccc2)n[nH]1`, the GI50 is 4.6 µM in the assay on NCI-H460 [1], 7.5 µM in the assay with AGS [5], 5.8 µM with OVCAR [4] and 10.6 µM with SW-620 [6].

In the case of `COc1ccccc1-c1cc(-c2ccc([N+](=O)[O-])cc2)[nH]n1`, the GI50 in the assay with NCI-H460 [1] was found to be 20.5 µM; in the assay on OVCAR [4], 11.7 µM. Moreover, the “growth inhibition (GI)” value in the assay on SW-620 [2] and in the assay on AGS [3] was “inactive” throughout.

Take `CN(C)c1ccc(-c2cc(-c3ccc(C(F)(F)F)cc3)n[nH]2)cc1`: the “growth inhibition (GI)” value with SW-620 [2], with AGS [3] and with NCI-H460 [7] was “inactive” throughout.

In the case of `O=[N+]([O-])c1ccc(-c2cc(-c3ccc(Cl)cc3)n[nH]2)cc1`, the GI50 with NCI-H460 [1] was determined as 20.7 µM; in the assay with AGS [5], 24.1 µM; in the assay with SW-620 [6], 12.2 µM. The “growth inhibition (GI)” value in the assay on OVCAR [8] was “inactive”.

Consider `Oc1ccc(-c2cc(-c3ccccc3-c3ccccc3)n[nH]2)cc1`, for which the GI50 is 6.9 µM with NCI-H460 [1], 9.2 µM in the assay on AGS [5], 6.2 µM in the assay on OVCAR [4] and 25.9 µM in the assay on SW-620 [6].

For the compound `COc1cccc(-c2cc(-c3ccc([N+](=O)[O-])cc3)[nH]n2)c1`, the concentration for 50% growth inhibition (GI50) was found to be 11.2 µM in the assay with NCI-H460 [1] and 19.1 µM with OVCAR [4]. Besides, the “growth inhibition (GI)” value in the assay with SW-620 [2] and in the assay with AGS [3] was “inactive” in each case.

Consider `COc1cccc(-c2cc(-c3ccccc3-c3ccccc3)n[nH]2)c1`, for which the GI50 is 8.7 µM in the assay with NCI-H460 [1], 7.5 µM in the assay on AGS [5] and 5.8 µM with OVCAR [4]. Moreover, the “growth inhibition (GI)” value in the assay on SW-620 [2] is “inactive”.

Turning to `O=[N+]([O-])c1ccc(-c2cc(-c3ccc(F)cc3)n[nH]2)cc1`, the GI50 in the assay with AGS [5] is 18.3 µM; in the assay on SW-620 [6], 18.1 µM. Moreover, the “growth inhibition (GI)” value in the assay with OVCAR [8] and in the assay with NCI-H460 [7] was “inactive” in each case.

On to `Nc1ccc(-c2cc(-c3ccccc3)n[nH]2)cc1`, for which the GI50 in the assay with NCI-H460 [1] was found to be 26.7 µM; with SW-620 [6], 25.4 µM. In addition, the “growth inhibition (GI)” value with OVCAR [8] and in the assay with AGS [3] was “inactive” in each case.

As to `COc1ccc(-c2cc(-c3ccccc3)n[nH]2)cc1`, the GI50 with NCI-H460 [1] is 10.4 µM; in the assay with AGS [5] it was 11.3 µM; in the assay on OVCAR [4], 9.9 µM; in the assay with SW-620 [6], 27.2 µM.

With `COc1ccc(-c2cc(-c3ccc(C(F)(F)F)cc3)n[nH]2)cc1`, the GI50 in the assay on AGS [5] was determined as 14.8 µM; in the assay on OVCAR [4], 22.8 µM; in the assay on SW-620 [6] it was 11.2 µM. The “growth inhibition (GI)” value in the assay on NCI-H460 [7] was “inactive”.

Take `O=[N+]([O-])c1ccc(-c2cc(-c3ccccc3)n[nH]2)cc1`: the GI50 was found to be 10.2 µM in the assay on NCI-H460 [1] and 7.2 µM in the assay with OVCAR [4]. The “growth inhibition (GI)” value with SW-620 [2] and in the assay on AGS [3] was “inactive” in each case.

Regarding `COc1ccc(-c2cc(-c3ccc(Cl)cc3)n[nH]2)cc1`, the GI50 in the assay on NCI-H460 [1] turned out to be 11.6 µM; in the assay with OVCAR [4], 12.8 µM. The “growth inhibition (GI)” value with SW-620 [2] and in the assay with AGS [3] was “inactive” throughout.

In the case of `Oc1ccc(-c2cc(-c3ccc(C(F)(F)F)cc3)n[nH]2)cc1`, the GI50 in the assay on NCI-H460 [1] amounted to 20.1 µM; with AGS [5], 9.8 µM; with OVCAR [4], 9.2 µM; with SW-620 [6], 19.6 µM.

With `O=[N+]([O-])c1ccc(-c2cc(-c3ccc(Br)cc3)n[nH]2)cc1`, the GI50 in the assay on AGS [5] was determined as 14.6 µM; in the assay with OVCAR [4] it was 17.5 µM; in the assay with SW-620 [6], 28.6 µM. Moreover, in the assay on NCI-H460 [7], the “growth inhibition (GI)” value is “inactive”.

`COc1ccc(-c2cc(-c3ccc(N)cc3)[nH]n2)cc1`: the “growth inhibition (GI)” value with OVCAR [8], in the assay on SW-620 [2], in the assay with AGS [3] and in the assay with NCI-H460 [7] was “inactive” throughout.

With `COc1ccc(-c2cc(-c3ccc([N+](=O)[O-])cc3)[nH]n2)cc1OC`, the GI50 in the assay with NCI-H460 [1] came to 17.9 µM; with OVCAR [4], 28.9 µM; in the assay on SW-620 [6] it was 26.4 µM. Moreover, the “growth inhibition (GI)” value with AGS [3] is “inactive”.

As for `O=[N+]([O-])c1ccc(-c2cc(-c3ccc4c(c3)OCO4)n[nH]2)cc1`, the GI50 with NCI-H460 [1] was 8.9 µM; with AGS [5], 13.1 µM; with OVCAR [4], 10.8 µM; with SW-620 [6], 23.5 µM.

Take `O=[N+]([O-])c1cccc(-c2cc(-c3ccccc3)n[nH]2)c1`: the GI50 in the assay with NCI-H460 [1] was 6.1 µM; in the assay with AGS [5] it was 11.4 µM; in the assay on OVCAR [4], 5.8 µM. In addition, the “growth inhibition (GI)” value with SW-620 [2] is “inactive”.

Regarding `COc1ccc(-c2cc(-c3ccc(F)cc3)n[nH]2)cc1`, the “growth inhibition (GI)” value in the assay with SW-620 [2], in the assay with AGS [3] and in the assay on NCI-H460 [7] was “inactive” in each case. In the assay on OVCAR [4], this compound gave a GI50 of 14 µM.

As for `COc1cccc(-c2cc(-c3ccc(N)cc3)[nH]n2)c1`, the “growth inhibition (GI)” value in the assay on OVCAR [8], in the assay with SW-620 [2], with AGS [3] and with NCI-H460 [7] was “inactive” throughout.

As for `COc1ccc(-c2cc(-c3ccc4ccccc4c3)n[nH]2)cc1`, the GI50 in the assay on NCI-H460 [1] was 13.2 µM; in the assay on AGS [5] it was 19 µM; in the assay with OVCAR [4], 17.5 µM; in the assay on SW-620 [6], 26.9 µM.

Regarding `COc1ccc(-c2cc(-c3ccc(N)cc3)[nH]n2)cc1OC`, the “growth inhibition (GI)” value with OVCAR [8], in the assay on SW-620 [2], in the assay with AGS [3] and with NCI-H460 [7] was “inactive” in each case.

With `Nc1ccc(-c2cc(-c3ccc(C(F)(F)F)cc3)n[nH]2)cc1`, the GI50 with NCI-H460 [1] came out at 21.5 µM; in the assay with OVCAR [4] it was 18.6 µM. Also, the “growth inhibition (GI)” value with SW-620 [2] and in the assay on AGS [3] was “inactive” in each case.

On to `O=[N+]([O-])c1ccc(-c2cc(-c3ccc(C(F)(F)F)cc3)n[nH]2)cc1`, for which the “growth inhibition (GI)” value with OVCAR [8], with AGS [3] and in the assay with NCI-H460 [7] was “inactive” throughout.

Consider `Nc1ccc(-c2cc(-c3ccccc3-c3ccccc3)n[nH]2)cc1`, for which the GI50 in the assay with NCI-H460 [1] worked out at 8.2 µM; with AGS [5], 8.4 µM; in the assay with OVCAR [4] it was 17.9 µM. Besides, the “growth inhibition (GI)” value in the assay with SW-620 [2] was “inactive”.

`COc1ccc(-c2cc(-c3ccc([N+](=O)[O-])cc3)[nH]n2)cc1`: the GI50 with NCI-H460 [1] was determined as 18.3 µM; in the assay on OVCAR [4], 27.3 µM; with SW-620 [6], 14.3 µM. Further, the “growth inhibition (GI)” value with AGS [3] is “inactive”.

With `O=[N+]([O-])c1ccc(-c2cc(-c3ccccc3-c3ccccc3)n[nH]2)cc1`, the GI50 in the assay with NCI-H460 [1] was 2.7 µM; with AGS [5], 1.2 µM; with OVCAR [4], 3.4 µM; in the assay with SW-620 [6] it was 12.2 µM.

With `COc1ccc(-c2cc(-c3ccc(Br)cc3)n[nH]2)cc1`, the GI50 with NCI-H460 [1] came out at 27.1 µM; in the assay on OVCAR [4], 20.7 µM. Also, the “growth inhibition (GI)” value with SW-620 [2] and in the assay with AGS [3] was “inactive” throughout.

With `COc1ccccc1-c1cc(-c2ccc(N)cc2)[nH]n1`, the “growth inhibition (GI)” value in the assay with OVCAR [8], in the assay on AGS [3] and with NCI-H460 [7] was “inactive” in each case. Besides, the 50% growth inhibitory concentration (GI50) in the assay on SW-620 [6] was 21.1 µM.

For the origin of these results see ChEMBL document CHEMBL1158554, “3,5-Diaryl-1H-pyrazole as a molecular scaffold for the synthesis of apoptosis-inducing agents” (2010).
